Test results: ChEMBL document CHEMBL1142148, “Antibiotic susceptibility profile of bifidobacteria as affected by oxgall, acid, and hydrogen peroxide stress” (2007)
≈ marks a conversion by molar mass, not a printed value.

Tests used:
[1] = tested on: Bifidobacterium thermophilum; assay: Antimicrobial activity against 60 min 1 M HCl-stressed Bifidobacterium thermophilum ATCC 25866 after 18 hrs; type: functional
How it was run: (§1)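 Mid-log MRS culture pelleted and resuspended in MRS broth brought to pH 2.0 with 1 M HCl, held anaerobically at 37°C for 60 min, then subcultured in MRS (pH 6.5) for 24 h anaerobically before MIC testing by broth microdilution (as for unstressed cells). Table footnote gives 18 h anaerobic regrowth after the stress. MIC is the median of four repetitions.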

Bifidobacterium longum [2] = assay: Antimicrobial activity against 90 mins hydrogen peroxide-stressed Bifidobacterium longum ATCC 15707 after 18 hrs; type: functional
How it was run: (§2)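 Stress applied for 90 min at 37°C under anaerobic conditions, using MRS (initial pH 6.5) containing H2O2 at each strain's own inhibitory concentration. The H2O2 level was set beforehand by microplate tolerance testing. Challenged cells were regrown in MRS for 24 h (footnote: 18 h) before MIC testing by broth microdilution. Median of four repetitions.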

[3] = tested on: Bifidobacterium thermophilum; assay: Antimicrobial activity against 90 mins oxgall-stressed Bifidobacterium thermophilum ATCC 25866 after 18 hrs; type: functional
How it was run: (§3)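 Cells pelleted from mid-log MRS culture and resuspended in MRS (initial pH 6.5) with 0.3% (wt/vol) oxgall for 90 min anaerobically at 37°C. They were then regrown in MRS pH 6.5 for 24 h (footnote: 18 h) anaerobically and tested for MIC by the same broth microdilution assay. Median of four repetitions.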

Bifidobacterium longum [4] = assay: Antimicrobial activity against Bifidobacterium longum R0175; type: functional
How it was run: (§4)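 Broth microdilution in MRS plus 0.05% L-cysteine-HCl. Mid-log culture adjusted to OD650 0.1, giving about 2.5 × 10^4 to 5.0 × 10^4 CFU/well, then added to twofold serial dilutions of agent. Plates incubated anaerobically at 37°C for 18 h and read at OD650. MIC is the lowest concentration matching the uninoculated blank OD, taken as the median of four repeats.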

Bifidobacterium bifidum [5] = assay: Antimicrobial activity against 90 mins oxgall-stressed Bifidobacterium bifidum R0071 after 18 hrs; type: functional; how it was run: as §3
Bifidobacterium longum [6] = assay: Antimicrobial activity against 60 min 1 M HCl-stressed Bifidobacterium longum R0175 after 18 hrs; type: functional; how it was run: as §1
Bifidobacterium breve [7] = assay: Antimicrobial activity against 90 mins hydrogen peroxide-stressed Bifidobacterium breve R0070 after 18 hrs; type: functional; how it was run: as §2
[8] = tested on: Bifidobacterium pseudolongum; assay: Antimicrobial activity against 60 min 1 M HCl-stressed Bifidobacterium pseudolongum ATCC 25562 after 18 hrs; type: functional; how it was run: as §1
[9] = Antimicrobial activity against Bifidobacterium infantis ATCC 15697; type: functional, Bifidobacterium longum subsp. infantis; settings: Bifidobacterium longum; how it was run: as §4
Bifidobacterium bifidum [10] = assay: Antimicrobial activity against 90 mins oxgall-stressed Bifidobacterium bifidum ATCC 15696 after 18 hrs; type: functional; how it was run: as §3
Bifidobacterium longum [11] = assay: Antimicrobial activity against 90 mins hydrogen peroxide-stressed Bifidobacterium longum ATCC 15708 after 18 hrs; type: functional; how it was run: as §2
Bifidobacterium longum [12] = assay: Antimicrobial activity against 90 mins hydrogen peroxide-stressed Bifidobacterium longum R0175 after 18 hrs; type: functional; how it was run: as §2
Bifidobacterium longum [13] = assay: Antimicrobial activity against Bifidobacterium longum ATCC 15707; type: functional; how it was run: as §4
Bifidobacterium bifidum [14] = assay: Antimicrobial activity against Bifidobacterium bifidum BB12; type: functional; how it was run: as §4
Bifidobacterium longum [15] = assay: Antimicrobial activity against 90 mins oxgall-stressed Bifidobacterium longum R0175 after 18 hrs; type: functional; how it was run: as §3
[16] = tested on: Bifidobacterium pseudolongum; assay: Antimicrobial activity against Bifidobacterium pseudolongum ATCC 25562; type: functional; how it was run: as §4
Bifidobacterium longum [17] = assay: Antimicrobial activity against Bifidobacterium longum P/N 601377; type: functional; how it was run: as §4
Bifidobacterium breve [18] = assay: Antimicrobial activity against Bifidobacterium breve ATCC 15700; type: functional; how it was run: as §4
Bifidobacterium bifidum [19] = assay: Antimicrobial activity against 90 mins oxgall-stressed Bifidobacterium bifidum BB12 after 18 hrs; type: functional; how it was run: as §3
Bifidobacterium animalis [20] = assay: Antimicrobial activity against 90 mins hydrogen peroxide-stressed Bifidobacterium animalis ATCC 27536 after 18 hrs; type: functional; how it was run: as §2
Bifidobacterium longum [21] = assay: Antimicrobial activity against 90 mins oxgall-stressed Bifidobacterium longum ATCC 15707 after 18 hrs; type: functional; how it was run: as §3
Bifidobacterium breve [22] = assay: Antimicrobial activity against 90 mins oxgall-stressed Bifidobacterium breve R0070 after 18 hrs; type: functional; how it was run: as §3
Bifidobacterium longum [23] = assay: Antimicrobial activity against 60 min 1 M HCl-stressed Bifidobacterium longum ATCC 15707 after 18 hrs; type: functional; how it was run: as §1
Bifidobacterium bifidum [24] = assay: Antimicrobial activity against Bifidobacterium bifidum R0071; type: functional; how it was run: as §4
Bifidobacterium bifidum [25] = assay: Antimicrobial activity against 60 min 1 M HCl-stressed Bifidobacterium bifidum BB12 after 18 hrs; type: functional; how it was run: as §1
Bifidobacterium breve [26] = assay: Antimicrobial activity against 60 min 1 M HCl-stressed Bifidobacterium breve ATCC 15700 after 18 hrs; type: functional; how it was run: as §1
Bifidobacterium bifidum [27] = assay: Antimicrobial activity against 60 min 1 M HCl-stressed Bifidobacterium bifidum R0071 after 18 hrs; type: functional; how it was run: as §1
Bifidobacterium bifidum [28] = assay: Antimicrobial activity against Bifidobacterium bifidum ATCC 15696; type: functional; how it was run: as §4
Bifidobacterium breve [29] = assay: Antimicrobial activity against 60 min 1 M HCl-stressed Bifidobacterium breve R0070 after 18 hrs; type: functional; how it was run: as §1
Bifidobacterium animalis [30] = assay: Antimicrobial activity against Bifidobacterium animalis ATCC 27536; type: functional; how it was run: as §4
Bifidobacterium breve [31] = assay: Antimicrobial activity against Bifidobacterium breve R0070; type: functional; how it was run: as §4
Bifidobacterium longum [32] = assay: Antimicrobial activity against 60 min 1 M HCl-stressed Bifidobacterium longum P/N 601377 after 18 hrs; type: functional; how it was run: as §1
Bifidobacterium animalis [33] = assay: Antimicrobial activity against 90 mins oxgall-stressed Bifidobacterium animalis ATCC 27536 after 18 hrs; type: functional; how it was run: as §3
Bifidobacterium longum [34] = assay: Antimicrobial activity against 90 mins hydrogen peroxide-stressed Bifidobacterium longum P/N 601377 after 18 hrs; type: functional; how it was run: as §2
Bifidobacterium longum [35] = assay: Antimicrobial activity against 90 mins oxgall-stressed Bifidobacterium longum ATCC 15708 after 18 hrs; type: functional; how it was run: as §3
Bifidobacterium animalis [36] = assay: Antimicrobial activity against 60 min 1 M HCl-stressed Bifidobacterium animalis ATCC 27536 after 18 hrs; type: functional; how it was run: as §1
Bifidobacterium breve [37] = assay: Antimicrobial activity against 90 mins oxgall-stressed Bifidobacterium breve ATCC 15700 after 18 hrs; type: functional; how it was run: as §3
[38] = tested on: Bifidobacterium thermophilum; assay: Antimicrobial activity against 90 mins hydrogen peroxide-stressed Bifidobacterium thermophilum ATCC 25866 after 18 hrs; type: functional; how it was run: as §2
[39] = Antimicrobial activity against 90 mins oxgall-stressed Bifidobacterium infantis ATCC 15697 after 18 hrs; type: functional, Bifidobacterium longum subsp. infantis; settings: Bifidobacterium longum; how it was run: as §3
Bifidobacterium breve [40] = assay: Antimicrobial activity against 90 mins hydrogen peroxide-stressed Bifidobacterium breve ATCC 15700 after 18 hrs; type: functional; how it was run: as §2
Bifidobacterium longum [41] = assay: Antimicrobial activity against 90 mins oxgall-stressed Bifidobacterium longum P/N 601377 after 18 hrs; type: functional; how it was run: as §3
Bifidobacterium longum [42] = assay: Antimicrobial activity against Bifidobacterium longum ATCC 15708; type: functional; how it was run: as §4
[43] = Antimicrobial activity against 60 min 1 M HCl-stressed Bifidobacterium infantis ATCC 15697 after 18 hrs; type: functional, Bifidobacterium longum subsp. infantis; settings: Bifidobacterium longum; how it was run: as §1
Bifidobacterium bifidum [44] = assay: Antimicrobial activity against 90 mins hydrogen peroxide-stressed Bifidobacterium bifidum R0071 after 18 hrs; type: functional; how it was run: as §2
[45] = tested on: Bifidobacterium thermophilum; assay: Antimicrobial activity against Bifidobacterium thermophilum ATCC 25866; type: functional; how it was run: as §4
Bifidobacterium bifidum [46] = assay: Antimicrobial activity against 90 mins hydrogen peroxide-stressed Bifidobacterium bifidum BB12 after 18 hrs; type: functional; how it was run: as §2
[47] = tested on: Bifidobacterium pseudolongum; assay: Antimicrobial activity against 90 mins oxgall-stressed Bifidobacterium pseudolongum ATCC 25562 after 18 hrs; type: functional; how it was run: as §3

- MIC [1]: 0.98 µg/mL (≈ 1.34 µM)
- MIC (Bifidobacterium longum [2]): 0.98 µg/mL (≈ 1.34 µM)
- MIC [3]: 3.9 µg/mL (≈ 5.31 µM)
- MIC (Bifidobacterium longum [4]): 0.98 µg/mL (≈ 1.34 µM)
- MIC (Bifidobacterium bifidum [5]): 3.9 µg/mL (≈ 5.31 µM)
- MIC (Bifidobacterium longum [6]): 0.98 µg/mL (≈ 1.34 µM)
- MIC (Bifidobacterium breve [7]): 0.98 µg/mL (≈ 1.34 µM)
- MIC [8]: 3.9 µg/mL (≈ 5.31 µM)
- MIC [9]: 15.6 µg/mL (≈ 21.3 µM)
- MIC (Bifidobacterium bifidum [10]): 3.9 µg/mL (≈ 5.31 µM)
- MIC (Bifidobacterium longum [11]): 0.98 µg/mL (≈ 1.34 µM)
- MIC (Bifidobacterium longum [12]): 0.98 µg/mL (≈ 1.34 µM)
- MIC (Bifidobacterium longum [13]): 0.98 µg/mL (≈ 1.34 µM)
- MIC (Bifidobacterium bifidum [14]): 15.6 µg/mL (≈ 21.3 µM)
- MIC (Bifidobacterium longum [15]): 1.9 µg/mL (≈ 2.59 µM)
- MIC [16]: 3.9 µg/mL (≈ 5.31 µM)
- MIC (Bifidobacterium longum [17]): 0.98 µg/mL (≈ 1.34 µM)
- MIC (Bifidobacterium breve [18]): 1.95 µg/mL (≈ 2.66 µM)
- MIC (Bifidobacterium bifidum [19]): 3.9 µg/mL (≈ 5.31 µM)
- MIC (Bifidobacterium animalis [20]): 0.98 µg/mL (≈ 1.34 µM)
- MIC (Bifidobacterium longum [21]): 3.9 µg/mL (≈ 5.31 µM)
- MIC (Bifidobacterium breve [22]): 0.98 µg/mL (≈ 1.34 µM)
- MIC (Bifidobacterium longum [23]): 0.98 µg/mL (≈ 1.34 µM)
- MIC (Bifidobacterium bifidum [24]): 1.9 µg/mL (≈ 2.59 µM)
- MIC (Bifidobacterium bifidum [25]): 3.9 µg/mL (≈ 5.31 µM)
- MIC (Bifidobacterium breve [26]): 3.9 µg/mL (≈ 5.31 µM)
- MIC (Bifidobacterium bifidum [27]): 0.98 µg/mL (≈ 1.34 µM)
- MIC (Bifidobacterium bifidum [28]): 7.8 µg/mL (≈ 10.6 µM)
- MIC (Bifidobacterium breve [29]): 0.98 µg/mL (≈ 1.34 µM)
- MIC (Bifidobacterium animalis [30]): 3.9 µg/mL (≈ 5.31 µM)
- MIC (Bifidobacterium breve [31]): 0.98 µg/mL (≈ 1.34 µM)
- MIC (Bifidobacterium longum [32]): 0.98 µg/mL (≈ 1.34 µM)
- MIC (Bifidobacterium animalis [33]): 1.9 µg/mL (≈ 2.59 µM)
- MIC (Bifidobacterium longum [34]): 1.9 µg/mL (≈ 2.59 µM)
- MIC (Bifidobacterium longum [35]): 1.9 µg/mL (≈ 2.59 µM)
- MIC (Bifidobacterium animalis [36]): 1.9 µg/mL (≈ 2.59 µM)
- MIC (Bifidobacterium breve [37]): 0.98 µg/mL (≈ 1.34 µM)
- MIC [38]: 0.98 µg/mL (≈ 1.34 µM)
- MIC [39]: 3.9 µg/mL (≈ 5.31 µM)
- MIC (Bifidobacterium breve [40]): 0.98 µg/mL (≈ 1.34 µM)
- MIC (Bifidobacterium longum [41]): 3.9 µg/mL (≈ 5.31 µM)
- MIC (Bifidobacterium longum [42]): 3.9 µg/mL (≈ 5.31 µM)
- MIC [43]: 3.9 µg/mL (≈ 5.31 µM)
- MIC (Bifidobacterium bifidum [44]): 500 µg/mL (≈ 681 µM)
- MIC [45]: 0.98 µg/mL (≈ 1.34 µM)
- MIC (Bifidobacterium bifidum [46]): 0.98 µg/mL (≈ 1.34 µM)
- MIC [47]: 3.9 µg/mL (≈ 5.31 µM)
SMILES: CC[C@H]1OC(=O)[C@H](C)[C@@H](O[C@H]2C[C@@](C)(OC)[C@@H](O)[C@H](C)O2)[C@H](C)[C@@H](O[C@@H]2O[C@H](C)C[C@H](N(C)C)[C@H]2O)[C@](C)(O)C[C@@H](C)C(=O)[C@H](C)[C@@H](O)[C@]1(C)O [ERYTHROMYCIN]
